Screening data deposited in PubChem by several laboratories.
An excerpt weighted towards active compounds, which were near 1.8% of everything screened.
AI-2 QS modul: Vibrio harveyi AI-2 quorum sensing modulators, primary screen, JMH597 strain, luminescence/OD600 ratio; Vibrio harveyi JMH597 AI-2 luminescence/OD600 ratio, 9 h; stronger effect = lower value; strain lacks LuxN and CqsS sensors; 0 = neutral-control median; activity change, % at 7.5 µM; hit rate 0.4% among 300,000; AID 2094, 2009; in the data active = activity change below about -75%, passing the limit was not always enough; inconclusive = no clear call, values can overlap the other calls;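 also: luminescence divided by OD600 gain over 9 h not by final OD600 alone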
LANA-H2B inh: blockers of LANA interaction with H2A/H2B – biochemical, FP readout, HTS, primary screen; Protein LANA1 (Human herpesvirus 8 type P (isolate GK18)), Q9QR71; cell-free LANA-H2A/H2B peptide, fluorescence polarization; inhibition, % (concentration not given with the values); hit rate 0.6% among 320,000; AID 2629, 2010; in the data active = inhibition mostly above about 10%, no sharp cut-off; inactive = mostly below about 6.7%
HKDC1 inh: HKDC1 hexokinase inhibitors, primary screen, biochemical, fluorescence, uHTS. AID 493160, 2011. recombinant HKDC1, G6PDH/diaphorase resazurin coupled fluorescence. inhibition, % at 20 µM. hit rate 0.16% among 340,000. Q2TB90;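 active = inhibition above about 35% when tested at 20 µM, limit read from the data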;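 also: plate controls were DMSO wells with enzyme for no effect and DMSO wells lacking enzyme for full effect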
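test system = in-house recombinant HK5 (HKDC1) enzyme | amount = HKDC1 at 5 µg/mL | control set = DMSO-enzyme wells negative, buffer-substituted wells positive | compound = one dose of 20 µM, 1% DMSO | schedule = reaction time 90 min, room temperature, protected from light | technique = resorufin fluorescence at 613 nm | reagent = glucose with 1 mM ATP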
Bfl-1 A1 inh: caspase 3/7 activation in MEF A1-2A-BIM cells, primary screen, A1 inhibitor project, cell-based, luminescence, HTS; hit rate 0.066% among 330,000; AID 2462, 2010; caspase activation, % (concentration not given with the values); Caspase-Glo 3/7 luminescence, 3 h; percent of clofoctol response, vehicle zero;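 active = over half of replicate activation scores above 10%, or exactly half above 10 with the replicate mean above 10; inconclusive = replicate mean below 10 yet half the replicates above 10; inactive = over half of replicates below 10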
ATG4B inh: ATG4B protease inhibitors, primary screen, biochemical, fluorescence, uHTS; Cysteine protease ATG4B (Homo sapiens), Q9Y4P1; ATG4B cleavage of LC3-PLA2, NBD-HPC fluorescence, 1 h; inhibition, % at 8.33 µM; hit rate 0.51% among 340,000; in the data active = inhibition above about 40%
HDAC3 inhib: HDAC3 deacetylase inhibitors, primary screen, biochemical, fluorescence, cell-free homogeneous; Histone deacetylase 3 (Homo sapiens), O15379; recombinant HDAC3, fluorogenic peptide/trypsin coupled; inhibition, % at 8.3 µM; hit rate 0.15% among 320,000; AID 2718, 2010; in the data active = inhibition above about 26%, passing the limit was not always enough; inconclusive = no clear call, values can overlap the other calls
Target sequence (O15379 whole entry, looked up): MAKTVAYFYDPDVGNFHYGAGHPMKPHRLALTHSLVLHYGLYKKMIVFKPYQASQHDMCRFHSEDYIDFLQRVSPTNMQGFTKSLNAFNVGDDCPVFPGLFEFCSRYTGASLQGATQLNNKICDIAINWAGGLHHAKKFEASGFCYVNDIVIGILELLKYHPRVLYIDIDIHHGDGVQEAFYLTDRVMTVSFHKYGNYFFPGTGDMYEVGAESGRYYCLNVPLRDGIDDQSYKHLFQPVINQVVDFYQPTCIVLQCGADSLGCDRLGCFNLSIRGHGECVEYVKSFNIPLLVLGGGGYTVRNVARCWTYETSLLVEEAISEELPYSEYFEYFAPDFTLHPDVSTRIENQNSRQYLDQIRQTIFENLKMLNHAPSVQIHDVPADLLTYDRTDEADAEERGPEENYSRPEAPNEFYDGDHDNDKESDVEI
Active calls of the source: *; ? = inconclusive; · = no result shown; + = active, no number.

SMILES	AI-2 QS modul	LANA-H2B inh	HKDC1 inh	Bfl-1 A1 inh	ATG4B inh	HDAC3 inhib
CC(C)(C)OC(=O)N[C@@H](Cc1ccccc1)c1nnc(S(=O)(=O)Cc2ccccc2)o1	·	0.1	·	1.9	·	75.5*
CS(=O)(=O)Nc1ccc(C2=NN(C(=O)c3ccccc3)C(c3cccs3)C2)cc1 (stereo not given)	16.9	-0.1	-0.9	0.4	-15.6	6.2
O=[N+]([O-])c1ccc(N/N=C/c2cccc(O)c2)cc1	-85.9*	-1.0	-1.2	-1.4	-6.8	17.8
O=C(O)c1cccc(-n2sc3ccccc3c2=O)c1	·	2.2	5.2	-8.6	-11.9	?
CCOC(=O)[C@H]1[C@H]2COc3ccc(Br)cc3[C@@H]2N2C(=O)c3cc(Br)ccc3NC(=O)[C@@]12C	·	2.7	0.9	-0.4	-6.1	3.4
O=C(CCCCn1ccc(=O)[nH]c1=O)Nc1ccc(C(=O)O)c(O)c1	·	·	-8.7	·	0.8	·
CCOn1c(=O)c(-c2cccs2)[n+]([O-])c2ccccc21	23.9	-3.4	10.2	-0.6	-3.3	4.2
CC(=O)c1ccc(NC(=S)Nc2ccc(Br)c(Cl)c2)cc1	55.5	35.8*	-5.7	1.1	-4.8	14.2
CC(=O)c1cccc(NC(=O)CN(C)S(=O)(=O)c2cccc3nsnc23)c1	11.5	-3.9	-0.7	1.4	0.5	6.3
CCn1cc(C(=O)OCC(=O)N(C)C2CCS(=O)(=O)C2)c(=O)c2ccc(C)nc21 (stereo not given)	24.9	11.8	-5.2	-0.8	10.0	2.3
CCC(CC)NC(=O)COC(=O)CCC(=O)c1ccc(Cl)cc1	15.6	-2.5	5.2	-1.2	6.8	1.6
COC(=O)[C@]1(Cc2ccccc2)N[C@H](CN(C)S(=O)(=O)c2ccc(C)cc2)[C@@H]2C(=O)N(Cc3ccccc3)C(=O)[C@@H]21	·	2.2	5.0	-0.4	30.8	4.1
CCN(CC)c1ccc(NC(=S)NC(=O)Cc2ccccc2)cc1	14.2	0.8	-4.0	0.4	6.2	0.8
Brc1ccc(CSc2nnc(-c3ccco3)o2)cc1	-60.0	1.5	7.3	0.8	6.4	2.2
CNC(=O)c1c(NC(=O)c2ccco2)sc2c1CCC2	10.4	83.2*	6.7	-0.7	-0.9	-0.3
Cn1c(CCNS(=O)(=O)c2ccccc2)nnc1SCc1cccnc1	8.1	-7.1	-1.6	-0.2	-3.2	-1.6
Cc1ccnc(NC(=O)CNC(=O)c2ccc(Br)o2)c1	-85.3*	-0.8	-8.9	0.9	2.2	0.3
O=C(CSc1nnnn1-c1cccc2ccccc12)Nc1ccc(N2CCOCC2)c(Cl)c1	25.6	15.2*	-5.1	0.0	-4.8	3.5
COCCN(CCOC)S(=O)(=O)c1ccc(C(=O)Nc2nnc(C3CC3)o2)cc1	·	+	-0.3	0.4	-10.7	-1.8
CSc1nc(N2CCOCC2)c2c3c(sc2n1)CCCC3	33.3	-7.1	6.9	3.0	37.4	1.0
Oc1ccccc1Oc1c(F)c(F)nc(N2CCCC2)c1F	-93.5*	-4.3	-4.2	1.3	20.4	8.5
O=C(CCC1CCCC1)NNC(=O)c1ccc(F)cc1	·	49.6*	1.1	-0.2	0.6	-4.8
CN1CCN(S(=O)(=O)c2cccc(C(=O)NC3(C)CCS(=O)(=O)C3)c2)CC1 (stereo not given)	·	-10.6	-5.8	0.5	-6.8	1.4
CCC(CC)C1=NN2C(=N)/C(=C/c3ccc(OC(=O)c4ccco4)cc3)C(=O)N=C2S1	24.3	5.3	4.8	-0.3	2.1	31.8*
Cc1nc2ccccc2c2c1C(=O)NC2=O	37.7	27.4*	·	0.8	·	-2.7
SMILES	AI-2 QS modul	LANA-H2B inh	HKDC1 inh	Bfl-1 A1 inh	ATG4B inh	HDAC3 inhib
O=C(COC(=O)c1ccc(Cl)c(S(=O)(=O)N2CCCCC2)c1)NCCc1ccccc1	·	·	1.8	·	-10.3	·
CC(C)(C)NS(=O)(=O)c1ccc(NC(=O)C(Sc2ccccc2)c2ccccc2)cc1 (stereo not given)	48.1	1.8	7.6	0.5	-20.7	28.6*
CCC1CCCCN1CCCNC(=O)c1ccc2c(c1)N(Cc1c(F)cccc1Cl)C(=O)CS2 (stereo not given)	8.9	-0.8	-5.4	0.4	-4.3	9.1
Cc1ccc(N/C=C2/Sc3ccccc3NC2=O)cc1	7.4	-8.2	-3.6	-4.5	-4.5	9.8
COC(=O)c1c(=O)n(O)c2ccc(OC)cc2[n+]1[O-]	2.4	54.6*	1.5	0.3	-12.3	1.8
O=C1CCN2C=Nc3cccc4ccc1c2c34	34.1	113.9*	20.5	-1.4	-56.1	-1.4
Cc1ccc(C)c(CSc2nnc(-c3cccnc3)o2)c1	-79.6*	-1.1	-6.7	0.7	6.9	3.1
CCCCCCNC(=O)C(C#N)c1nc2ccccc2nc1N1CCCC1 (stereo not given)	-8.4	154.5*	1.2	0.9	-12.5	0.0
O=C(NNC(=O)C1COc2ccccc2O1)c1ccccc1O (stereo not given)	·	·	-7.9	·	2.1	·
CN(C)c1ccc(O)c2c1CC1CC3C(N(C)C)C(=O)C(C(N)=O)=C(O)[C@@]3(O)C(=O)C1=C2O (stereo not given in full)	-120.2*	1.3	1.9	-0.4	-2.0	2.6
Cc1noc(C)c1S(=O)(=O)N1CCN(c2ccccc2)CC1	17.1	-3.7	-2.5	0.7	-4.2	6.0
C=CCNC(=S)N1CCC(Cc2ccccc2)CC1	12.3	-5.7	-4.8	0.2	1.6	3.4
COc1ccc(CN(C)CCCn2cnc(C(=O)Nc3ccc(C)c(C)c3)n2)cc1OC	·	·	-3.5	·	-6.2	·
COc1ccc(C(=O)n2c(-c3ccco3)nc3ccccc32)cc1	26.4	-0.3	3.1	-5.0	-6.0	43.5*
Cc1ccc(NC(=O)c2ccc(N/N=C/c3cccc(O)c3)c([N+](=O)[O-])c2)cc1	12.3	-1.1	-2.2	36.0*	-7.0	-9.5
CCOc1ccc(CC(=O)Nc2nccs2)cc1OCC	7.6	20.7*	-5.7	-1.0	-13.3	1.7
COc1ccc(N2CC(C(=O)Nc3nnc(SCC(=O)NCC4CCCO4)s3)CC2=O)cc1 (stereo not given)	13.0	34.4*	0.6	-1.1	-7.8	-5.1
Cc1ccc(C(=O)N2CCC(Cc3ccccc3)CC2)cc1S(=O)(=O)N1CCOCC1	·	·	-1.1	·	6.7	·
COc1ccc([N+](=O)[O-])cc1NC(=O)Cc1ccccc1Cl	4.7	-0.9	-7.6	0.3	-2.9	-3.1
